Calls of active or inactive are those of the source. No cut-off for these calls is given here.
Legend:
[1] = molecular target: T1, Histone-lysine N-methyltransferase SETD7 (Homo sapiens) (UniProt Q8WTS6); assay: Inhibition of Set7/9 in human MCF7 cells assessed as ERalpha destabilization at 43 uM for 36 hrs by immunoblotting analysis in presence of proteasome inhibitor MG132; format: cell-based
T1 sequence (whole entry): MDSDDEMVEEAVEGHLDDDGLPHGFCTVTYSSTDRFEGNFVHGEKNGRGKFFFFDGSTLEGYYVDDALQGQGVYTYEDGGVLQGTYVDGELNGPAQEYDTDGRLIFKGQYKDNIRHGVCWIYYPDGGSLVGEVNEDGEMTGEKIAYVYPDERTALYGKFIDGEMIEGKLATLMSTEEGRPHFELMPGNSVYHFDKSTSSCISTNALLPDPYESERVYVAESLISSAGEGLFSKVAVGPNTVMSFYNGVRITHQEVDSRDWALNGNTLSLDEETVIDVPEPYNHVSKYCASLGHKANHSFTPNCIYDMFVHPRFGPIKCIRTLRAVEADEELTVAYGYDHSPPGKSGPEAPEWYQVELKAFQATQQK
Outline: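 MCF7 cells treated with or without 43 μM drug for 36 h, then MG132 added for 12 h. Cells lysed by sonication in RIPA buffer with protease inhibitors. ERα read by SDS-PAGE/PVDF immunoblot with chemiluminescent detection.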

MCF7 [2] = assay: Antitumor activity against Fucci introduced human MCF7 cells xenografted in Balb/c-nu/nu mouse at 20 mg/kg, ip qd administered as single dose; format: functional, organism-based
Outline: (§1)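 Female Balb/C-nu/nu mice, 7 weeks old, carried mammary Fucci-MCF7 xenografts (about 2 × 10^7 cells) grown to about 100 mm3. A single ip dose of 20 mg/kg in saline with 10% ethanol was given on day 1; a vehicle group ran alongside. Caliper tumor volume (a2b)/2 and body weight were recorded every 3 or 4 days to day 15. Tumor volume relative to day 1; six mice, mean ± SE.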

[3] = molecular target: T2, Histone-lysine N-methyltransferase EHMT2 (Homo sapiens) (UniProt Q96KQ7); assay: Inhibition of G9a (unknown origin) by ELISA
T2 sequence (whole entry): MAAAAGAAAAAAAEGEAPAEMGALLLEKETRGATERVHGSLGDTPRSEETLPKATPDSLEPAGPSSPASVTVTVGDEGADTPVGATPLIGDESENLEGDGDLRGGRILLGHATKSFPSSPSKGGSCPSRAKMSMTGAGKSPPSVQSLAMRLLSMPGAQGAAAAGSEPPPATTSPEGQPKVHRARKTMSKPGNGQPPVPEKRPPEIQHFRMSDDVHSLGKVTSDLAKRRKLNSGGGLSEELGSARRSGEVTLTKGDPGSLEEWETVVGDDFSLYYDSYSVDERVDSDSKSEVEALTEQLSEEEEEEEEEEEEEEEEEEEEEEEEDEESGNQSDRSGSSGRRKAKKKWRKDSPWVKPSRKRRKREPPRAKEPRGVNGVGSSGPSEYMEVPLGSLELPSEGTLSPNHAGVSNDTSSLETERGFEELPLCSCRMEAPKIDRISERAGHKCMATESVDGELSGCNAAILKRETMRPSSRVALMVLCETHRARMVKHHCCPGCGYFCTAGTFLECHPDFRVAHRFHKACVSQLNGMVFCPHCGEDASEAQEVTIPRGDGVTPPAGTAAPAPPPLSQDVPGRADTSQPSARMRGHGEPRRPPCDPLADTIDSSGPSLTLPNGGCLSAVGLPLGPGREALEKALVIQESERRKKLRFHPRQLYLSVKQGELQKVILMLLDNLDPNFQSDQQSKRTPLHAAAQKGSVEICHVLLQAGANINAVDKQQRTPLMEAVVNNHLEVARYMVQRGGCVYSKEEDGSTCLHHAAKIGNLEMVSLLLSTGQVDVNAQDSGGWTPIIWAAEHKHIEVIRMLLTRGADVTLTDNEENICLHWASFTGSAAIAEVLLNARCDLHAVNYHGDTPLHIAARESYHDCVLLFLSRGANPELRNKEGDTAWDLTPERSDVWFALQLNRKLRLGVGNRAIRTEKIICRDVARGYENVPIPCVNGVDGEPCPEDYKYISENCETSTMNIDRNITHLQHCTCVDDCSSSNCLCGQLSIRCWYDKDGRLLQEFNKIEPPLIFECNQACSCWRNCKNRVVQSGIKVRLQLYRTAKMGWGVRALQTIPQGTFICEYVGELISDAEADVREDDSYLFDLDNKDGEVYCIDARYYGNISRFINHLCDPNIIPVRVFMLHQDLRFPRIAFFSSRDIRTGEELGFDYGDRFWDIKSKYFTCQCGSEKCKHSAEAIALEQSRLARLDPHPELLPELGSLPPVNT

[4] = molecular target: T1, Histone-lysine N-methyltransferase SETD7 (Homo sapiens); assay: Competitive inhibition of recombinant Set7/9 (unknown origin) expressed in Escherichia coli BL21 (DE3) using varying Ac-KRSK-MCA peptide as substrate in presence of SAM preincubated for 1 hr followed by substrate addition measured after 15 mins by Lineweaver-Burk plot analysis
Outline: (§2)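 His6-tagged Set7/9 purified by Ni2+ affinity from E. coli BL21(DE3) after induction with 0.1 mM IPTG at 18 °C for 24 h. Kinetics were run in a fluorogenic HMT assay using Ac-KRSK-MCA peptide, with either SAM or peptide concentration varied. Initial velocities were analysed by Lineweaver–Burk plot, four independent assays.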

[5] = molecular target: T1, Histone-lysine N-methyltransferase SETD7 (Homo sapiens); assay: Non competitive inhibition of recombinant Set7/9 (unknown origin) expressed in Escherichia coli BL21 (DE3) using Ac-KRSK-MCA peptide as substrate and varying SAM preincubated for 1 hr followed by substrate addition measured after 15 mins by Lineweaver-Burk plot analysis; outline: as §2
[6] = molecular target: Histone-lysine N-methyltransferase, H3 lysine-79 specific (Homo sapiens) (UniProt Q8TEK3); assay: Inhibition of Dot1L (unknown origin) by AlphaELISA
Chain of Histone-lysine N-methyltransferase, H3 lysine-79 specific (Homo sapiens) (Q8TEK3 whole entry, looked up): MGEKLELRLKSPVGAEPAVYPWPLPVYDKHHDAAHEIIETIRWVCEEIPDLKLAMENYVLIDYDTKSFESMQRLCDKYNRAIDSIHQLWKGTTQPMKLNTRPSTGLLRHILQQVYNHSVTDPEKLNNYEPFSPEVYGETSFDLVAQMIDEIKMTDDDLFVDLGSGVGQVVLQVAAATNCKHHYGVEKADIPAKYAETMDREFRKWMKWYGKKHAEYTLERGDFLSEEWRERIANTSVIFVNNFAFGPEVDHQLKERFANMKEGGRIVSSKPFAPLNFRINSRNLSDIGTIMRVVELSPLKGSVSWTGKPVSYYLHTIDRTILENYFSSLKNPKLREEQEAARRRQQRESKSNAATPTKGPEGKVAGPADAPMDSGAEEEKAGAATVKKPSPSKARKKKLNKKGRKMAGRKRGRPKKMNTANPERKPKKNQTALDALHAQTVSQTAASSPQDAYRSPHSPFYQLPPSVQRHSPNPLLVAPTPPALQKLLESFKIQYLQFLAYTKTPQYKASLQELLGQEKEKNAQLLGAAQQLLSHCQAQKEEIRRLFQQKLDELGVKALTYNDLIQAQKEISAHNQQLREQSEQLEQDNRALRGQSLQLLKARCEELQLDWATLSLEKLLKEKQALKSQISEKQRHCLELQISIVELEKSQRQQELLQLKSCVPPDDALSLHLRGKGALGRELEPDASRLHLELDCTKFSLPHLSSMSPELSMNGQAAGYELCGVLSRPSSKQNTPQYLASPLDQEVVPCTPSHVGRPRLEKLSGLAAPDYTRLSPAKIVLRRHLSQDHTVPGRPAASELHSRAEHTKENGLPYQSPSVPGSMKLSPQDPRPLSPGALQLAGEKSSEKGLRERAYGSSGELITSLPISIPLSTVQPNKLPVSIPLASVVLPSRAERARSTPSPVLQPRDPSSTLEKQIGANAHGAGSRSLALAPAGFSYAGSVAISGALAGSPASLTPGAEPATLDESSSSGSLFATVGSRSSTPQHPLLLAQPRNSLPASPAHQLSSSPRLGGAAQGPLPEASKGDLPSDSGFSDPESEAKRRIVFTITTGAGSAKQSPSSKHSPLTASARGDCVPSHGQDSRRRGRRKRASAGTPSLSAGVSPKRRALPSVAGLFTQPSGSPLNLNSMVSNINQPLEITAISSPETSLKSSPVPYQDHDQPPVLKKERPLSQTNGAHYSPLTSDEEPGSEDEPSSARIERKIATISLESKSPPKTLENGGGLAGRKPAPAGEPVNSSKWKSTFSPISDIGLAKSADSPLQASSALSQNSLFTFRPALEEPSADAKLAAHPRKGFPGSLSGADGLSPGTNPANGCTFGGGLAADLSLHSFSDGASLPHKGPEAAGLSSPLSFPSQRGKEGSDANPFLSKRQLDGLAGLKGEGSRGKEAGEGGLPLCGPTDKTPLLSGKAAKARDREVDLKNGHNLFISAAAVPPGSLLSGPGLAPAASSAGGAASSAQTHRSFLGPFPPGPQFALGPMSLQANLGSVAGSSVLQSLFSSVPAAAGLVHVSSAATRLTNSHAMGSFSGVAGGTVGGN

[7] = molecular target: T2, Histone-lysine N-methyltransferase EHMT2 (Homo sapiens); assay: Inhibition of G9a (unknown origin) by fluorogenic assay
Mus musculus = assay: Effect on body weight in Balb/c-nu/nu mouse xenografted with Fucci introduced human MCF7 cells at 20 mg/kg, ip qd administered as single dose; format: ADME, organism-based; conditions: in vivo; outline: as §1
MCF7 [8] = assay: Antitumor activity against Fucci introduced human MCF7 cells xenografted in Balb/c-nu/nu mouse at 20 mg/kg, ip qd administered as continuous dose for 8 days measured every 3 to 4 days until day 15; format: functional, organism-based
Outline: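 Female Balb/C-nu/nu mice, 7 weeks old, each inoculated with about 2 × 10^7 Fucci-MCF7 cells in the mammary gland. Dosing started when tumors reached about 100 mm3, 13 days after inoculation. 20 mg/kg given ip once daily, days 1–8, in saline with 10% ethanol; a vehicle group ran alongside. Caliper tumor volume (a2b)/2 and body weight were recorded every 3 or 4 days to day 15. Six mice per group, mean ± SE.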

[9] = molecular target: T1, Histone-lysine N-methyltransferase SETD7 (Homo sapiens); assay: Inhibition of Set7/9 in human MCF7 cells assessed as suppression of beta-estradiol-induced pS2 mRNA expression at 14 to 43 uM preincubated for 24 hrs followed by beta-estradiol addition measured after 24 hrs by RT-PCR analysis

inhibition [1]: inactive
inhibition [3]: Active
inhibition [4]: Active
inhibition [5]: Active
inhibition [6]: Active
inhibition [7]: Active
inhibition [9]: Active
Compound: CN1CCC(=C2c3ccccc3C=Cc3ccccc32)CC1 [CYPROHEPTADINE]
TGI (MCF7 [2]): Active
Activity (Mus musculus): Non-toxic
TGI (MCF7 [8]): Active
